An excerpt weighted towards active compounds, which were near 2.9% of everything screened.
PGC1a acetyl inh – modulators of PGC1a acetylation; inhibition, % at 15.6 µM; AID 651687; 350,000 tested, 0.17% active; U2OS PGC1a acetylation, AlphaScreen anti-acetyl-lysine; with virally co-expressed GCN5 acetyltransferase;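 active = every replicate shows inhibition of at least 40%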;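 note: 0% = neutral control wells and 100% = positive control wells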
Vif inh – HIV Vif inhibition. HEK293T cells, Vif self-association by quenched fluorescence, imaging, 24 h. inhibition, % at 7.49 µM. 340,000 tested, 0.35% active. AID 602346; in the data active = inhibition above about 50%, passing the limit was not always enough
PglD DTNB – inhibitors of Campylobacter jejuni PglD acetyltransferase; purified PglD enzyme, DTNB colorimetric CoA detection; AID 602405; 360,000 tested, 0.098% active; inhibition, % at 12.5 µM; in the data active = inhibition above about 16%, passing the limit was not always enough
Cneo AK release – Cryptococcus neoformans lysis via adenylate kinase release. C. neoformans lysis, adenylate kinase release luminescence, 4 h; normalised: neutral wells 0, clomiphene wells 100. lysis activity, % at 15 µM. 360,000 tested, 0.2% active;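 active = mean lysis activity across replicates of at least 80%, whatever share of replicates individually reach that level; inactive = mean lysis activity below 80%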
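Assay system: log-phase C. neoformans yeast / Quantity: yeast cell density of 5 × 10^6 cells/mL / Medium: fresh YPD growth medium / Compound: single dose / Timing: static 4 h at 37 °C with compound, 1 h detection / Measured by: adenylate kinase release luminescence / Read-out: lysis from increased AK signal / Benchmarks: Clomiphene as positive lysis control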
FGF22 binding – shifts melting point of recombinant human FGF22. Q9HCT0. recombinant FGF22 thermal shift, SYPRO orange fluorescence; percent of sucrose octasulfate shift, DMSO zero. activity (Tm shift, normalised), % at 9.99 µM. 340,000 tested, 1.5% active. AID 651658;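 active = mean Tm shift, scaled 0 neutral to 100 positive control, at about 1.3% or above, every replicate too, limit read from the data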
Target sequence (Q9HCT0 whole entry, looked up): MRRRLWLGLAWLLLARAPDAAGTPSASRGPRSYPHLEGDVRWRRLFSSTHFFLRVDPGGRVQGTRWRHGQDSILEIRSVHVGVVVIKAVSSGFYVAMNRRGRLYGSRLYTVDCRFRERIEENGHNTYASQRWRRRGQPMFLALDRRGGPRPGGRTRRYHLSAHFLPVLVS
Ecoli rRNA inh – inhibitors of bacterial rRNA selective over humanized ribosomes; E. coli WT GFP vs humanized-ribosome RFP mutants, fluorescence, 24 h; hits give low values; DMSO median 0, no signal -100; GFP signal change (wild-type ribosome), % (no concentration beside the values); 350,000 tested, 1.6% active;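 active = significant combined selectivity score with lowered wild-type GFP, culture density cut under 30%, mutant RFP and density less affected; inactive = any of these conditions unmet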
* marks the source's active call; other numbers are inactive results; / = no result shown.

SMILES | PGC1a acetyl inh | Vif inh | PglD DTNB | Cneo AK release | FGF22 binding | Ecoli rRNA inh
CO[C@H]1CC[C@@H]2CCOc3c(C#N)cccc3C(=O)N(C)C[C@H](OC)[C@@H](C)C(=O)N(C)C[C@@H]1O2 | / | / | 0 | 86* | 0 | 1
O=C(Nc1ccccc1)N1CCCCN2[C@H](CO)[C@@H](c3ccc(-c4ccccc4)cc3)[C@@H]2C1 | -7 | / | 0 | 1 | 0 | -51
CC(C)NC(=O)Nc1ccc2c(c1)CC(=O)N([C@@H](C)CO)C[C@@H](C)[C@H](CN(C)Cc1ccc(-c3ccccc3)cc1)O2 | -4 | / | 2 | 0 | 0 | -5
Cc1noc(C)c1S(=O)(=O)Nc1ccc2c(c1)C(=O)N([C@@H](C)CO)C[C@@H](C)[C@H](CN(C)S(C)(=O)=O)OCCCC[C@@H](C)O2 | 9 | / | 2 | 0 | 0 | 1
COc1cc(/C=C(\C#N)C(=O)NCCc2ccccc2)cc(OC)c1O | -18 | 7 | / | / | 0 | -31*
N#Cc1cccnc1Nc1ccc(Cl)cc1 | / | -3 | -2 | 1 | 43* | -2
Clc1nc(Nc2ccc(N3CCOCC3)cc2)c2ccccc2n1 | / | -9 | / | / | 43* | 23
CCOc1ccc2nc(SCC3CC3(Cl)Cl)[nH]c2c1 (stereo not drawn) | -3 | 2 | / | / | 0 | -45
CCc1nnc(NC(=O)CSc2nc(-c3ccccc3)c(-c3ccccc3)o2)s1 | / | 6 | / | / | 0 | 5
Cc1ccc(OCC(=O)N(C)CC(=O)Nc2ccc(F)cc2)c([N+](=O)[O-])n1 | 9 | 6 | 11 | -4 | 0 | 9
COc1cccc(NC(=O)COc2cccc3c2CCNC3=O)c1 | / | / | 5 | 0 | 0 | 10
Cc1ccc(CNC(=O)Cc2ccc(-c3ccccc3)cc2)cc1 | / | 22 | / | / | / | /
O=C(COc1ccccc1Br)Nc1ccc(S(=O)(=O)N2CCCC2)cc1 | 8 | -10 | -5 | 0 | 1 | -23*
CS(=O)(=O)c1nc(-c2ccc(F)cc2)cc(C(F)(F)F)n1 | / | 0 | / | / | 0 | -34*
O=C(NCc1ccccc1)[C@@]1(Cc2ccccc2)COC(c2ccc(OCCCO)cc2)=N1 | -20 | / | 2 | -5 | 0 | /
COCC(=O)Nc1ccc2c(c1)[C@H]1C[C@@H](CC(=O)NCc3cccc(F)c3)O[C@H](CO)[C@H]1O2 | 4 | / | -2 | -5 | 0 | 0
CO[C@@H]1CN(C)C(=O)c2ccc(NC(=O)c3ccc4c(c3)OCO4)cc2OC[C@H](C)N(CC2CC2)C[C@@H]1C | -7 | / | -2 | 0 | 0 | 4
O=C(NCCCn1ccnc1)c1ccc(Cl)cc1[N+](=O)[O-] | / | -5 | / | / | 43* | /
CCN(C(=O)CSc1nnc(-c2ccc(F)cc2)n1C)C1CCS(=O)(=O)C1 (stereo not drawn) | 2 | 40 | 2 | -3 | 43* | 11
CCCOc1ccccc1/C=C(\C#N)C(=O)Nc1cccc(C)n1 | 7 | 1 | -3 | 1 | 0 | -24*
C[C@@H]1CN([C@H](C)CO)C(=O)c2cc(NC(=O)Cc3ccccc3)ccc2O[C@H]1CN(C)Cc1ccc(Cl)c(Cl)c1 | -11 | / | 2 | 1 | -1 | 1
Cc1ccc(S(=O)(=O)N[C@H]2C=C[C@@H](CC(=O)NCCN3CCCCC3)O[C@H]2CO)cc1 | 105* | / | -6 | 8 | 0 | 1
CN1C(=O)c2cc(NC(=O)c3cccc(F)c3)ccc2OC[C@H]2O[C@H](CC(=O)NCC3CC3)CC[C@@H]21 | 3 | / | / | / | 0 | 3
CC(C)(C)n1nnnc1C(c1ccc2ncccc2c1)N1CCC(O)CC1 (stereo not drawn) | 1 | -3 | 3 | 17 | 44* | /
Nc1nc(Nc2ccccc2F)nc(N2CCOCC2)c1[N+](=O)[O-] | 4 | -6 | / | / | 0 | -20*
SMILES | PGC1a acetyl inh | Vif inh | PglD DTNB | Cneo AK release | FGF22 binding | Ecoli rRNA inh
O=[N+]([O-])c1ccc(C[n+]2cc(-c3ccccc3)n3c2CCCCC3)cc1 | -8 | -1 | / | / | 0 | 12
O=C(Nc1ccc(-c2nc3ccccc3[nH]2)cc1)C1CCCO1 (stereo not drawn) | -25 | / | 3 | -5 | 8.6* | -16
Cc1onc(-c2ccccc2Cl)c1C(=O)O/N=C(\N)c1ccccc1 | -6 | -14 | 0 | -1 | 0 | -4
C/C=C/c1ccc([C@H]2[C@@H](C#N)N(S(=O)(=O)c3cccc(F)c3)[C@H]2CO)cc1 | -12 | / | 4 | 91* | 0 | -6
CCn1nc(C)c(/C=N/NC(=O)Cn2nnc(N)n2)c1C | 0 | 59* | -2 | 0 | 0 | 12
C[C@@H]1CCCCO[C@@H](CN(C)S(C)(=O)=O)[C@@H](C)CN([C@H](C)CO)C(=O)c2cc(NC(=O)c3ccncc3)ccc2O1 | 4 | / | 14 | -4 | 0 | 3
O=C(Nc1ccccc1C(=O)O)c1cc(S(=O)(=O)N2CCCCCC2)ccc1Cl | / | -3 | 0 | -2 | 1 | -44*
C[C@@H]1CCCCO[C@H](CN(C)C(=O)CCCN(C)C)[C@@H](C)CN([C@@H](C)CO)C(=O)c2cc(NC(=O)c3ccccc3)ccc2O1 | 5 | / | / | / | / | 0
COC(=O)CSc1nc(NCc2ccccc2)nc(N(C)C)n1 | -5 | 1 | -6 | 3 | 43* | 11
COc1ccc(NC(=S)N=Nc2c(O)[nH]c3ccccc23)cc1 | 10 | 6 | -8 | -3 | 0 | -47*
CCc1cccc(NC(=S)Nc2cccc3ccccc23)c1 | / | 2 | -1 | 14 | 0 | -25*
Cc1cc(NC(=O)c2ccc(N3C(=O)C4C5C=CC(C5)C4C3=O)cc2)no1 (stereo not drawn) | / | 2 | / | / | 44* | 8
CN(c1cc2c(c3c1ccn3C)C1CCC2C1)C1CCCCC1 (stereo not drawn) | 78* | 4 | -3 | 0 | 0 | -7
COc1ccc(CC(=O)N2CCCC(C)C2)cc1 (stereo not drawn) | -8 | 15 | 9 | 0 | / | /
O=C(CSc1c2c(nc3ccc(Cl)cc13)CCCC2)NCCCN1CCOCC1 | -13 | 1 | 0 | 1 | / | /
CCOc1ccc2nc(NC(=O)CS(=O)(=O)c3ccc(C)cc3)sc2c1 | -22 | -6 | -1 | -2 | / | -26*
CCCN(C)C[C@H]1OCCCC[C@@H](C)Oc2ccc(NS(=O)(=O)c3cccs3)cc2C(=O)N([C@@H](C)CO)C[C@@H]1C | 1 | / | -1 | 5 | 0 | -1
O=C(COC(=O)CCC1CCCC1)Nc1nc2c(F)c(F)c(F)cc2s1 | -6 | -7 | -4 | 91* | 0 | /
COCC(=O)Nc1ccc2c(c1)[C@H]1C[C@H](CC(=O)N3CCCCC3)O[C@@H](CO)[C@H]1O2 | 1 | / | -2 | 1 | 0 | 4
N=c1c2c(n(Cc3ccc(Cl)cc3)c3c1CCC3)CCC2 | -19 | -16 | 6 | 1 | 0 | -53*
CN(c1ccccc1)S(=O)(=O)c1ccc(NC(=O)c2ccc(F)cc2)cc1 | / | -9 | / | / | 0 | -28*
